Measured values: ChEMBL document CHEMBL1914324, “Discovery of novel spirocyclic inhibitors of fatty acid amide hydrolase (FAAH). Part 2. Discovery of 7-azaspiro[3.5]nonane urea PF-04862853, an orally efficacious inhibitor of fatty acid amide hydrolase (FAAH) for pain” (Bioorg Med Chem Lett, 2011)

Assays:
[1] = biological target: T1, Fatty-acid amide hydrolase 1 (Homo sapiens) (UniProt O00519); assay: Ratio of Kinact to Ki for human FAAH activity
T1 sequence (whole entry): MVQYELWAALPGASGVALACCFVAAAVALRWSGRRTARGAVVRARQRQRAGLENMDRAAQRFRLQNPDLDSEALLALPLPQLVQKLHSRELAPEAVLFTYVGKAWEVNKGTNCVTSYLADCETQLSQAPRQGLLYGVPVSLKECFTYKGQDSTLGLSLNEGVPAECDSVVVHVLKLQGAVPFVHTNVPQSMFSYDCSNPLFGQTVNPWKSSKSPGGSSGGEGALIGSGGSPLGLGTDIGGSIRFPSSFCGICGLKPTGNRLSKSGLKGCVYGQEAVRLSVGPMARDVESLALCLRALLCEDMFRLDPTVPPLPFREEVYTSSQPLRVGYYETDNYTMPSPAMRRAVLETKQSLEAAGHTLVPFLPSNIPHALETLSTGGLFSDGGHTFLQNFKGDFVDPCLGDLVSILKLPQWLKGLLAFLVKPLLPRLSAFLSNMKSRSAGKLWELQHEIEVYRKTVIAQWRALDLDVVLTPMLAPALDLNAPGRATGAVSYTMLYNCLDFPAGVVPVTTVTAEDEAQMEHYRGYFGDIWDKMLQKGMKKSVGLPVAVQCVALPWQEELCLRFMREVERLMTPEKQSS
How it was run: (§1)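 kinact/Ki determined against human and rat FAAH. Each value is the average of at least two independent determinations.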

[2] = biological target: T2, Fatty-acid amide hydrolase 1 (Rattus norvegicus) (UniProt P97612); assay: Ratio of Kinact to Ki for rat FAAH activity; how it was run: as §1
T2 sequence (whole entry): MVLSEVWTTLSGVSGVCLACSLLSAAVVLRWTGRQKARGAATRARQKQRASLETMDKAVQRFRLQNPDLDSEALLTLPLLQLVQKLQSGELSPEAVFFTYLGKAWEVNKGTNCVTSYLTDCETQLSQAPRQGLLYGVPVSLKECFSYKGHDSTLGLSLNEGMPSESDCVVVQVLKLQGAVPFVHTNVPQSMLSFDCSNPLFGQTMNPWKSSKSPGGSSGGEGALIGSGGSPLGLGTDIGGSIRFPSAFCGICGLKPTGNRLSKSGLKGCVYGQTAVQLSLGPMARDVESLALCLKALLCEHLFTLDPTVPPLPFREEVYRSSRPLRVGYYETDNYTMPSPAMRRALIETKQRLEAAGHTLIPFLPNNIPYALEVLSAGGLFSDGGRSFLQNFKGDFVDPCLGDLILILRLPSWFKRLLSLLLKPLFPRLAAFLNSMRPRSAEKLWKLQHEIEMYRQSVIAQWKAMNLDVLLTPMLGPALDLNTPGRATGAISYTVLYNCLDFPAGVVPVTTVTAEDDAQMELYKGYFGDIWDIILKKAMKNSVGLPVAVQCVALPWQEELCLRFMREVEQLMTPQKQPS

SMILES	Ratio [1] [M⁻¹ s⁻¹]	Ratio [2] [M⁻¹ s⁻¹]
Cc1noc(NC(=O)N2CCC3(CC2)CC(c2cccc(Cl)c2)CO3)c1C (racemic)	2040	2670
Cc1noc(NC(=O)N2CCC3(CC2)CC(c2ccccc2C(F)(F)F)C3)c1C	1140	
COc1ccccc1C1CC2(CCN(C(=O)Nc3onc(C)c3C)CC2)C1	2640	265
CCn1nnnc1NC(=O)N1CCC2(CC1)CC(c1cccc(OC(F)(F)F)c1)C2	6940	3420
Cc1noc(NC(=O)N2CCC3(CC2)CC(c2ccc(F)c(Cl)c2)CO3)c1C (racemic)	1580	3950
Cc1noc(NC(=O)N2CCC3(CC2)CC(c2cccc(C(F)(F)F)c2)C3)c1C	3060	3690
Cc1noc(NC(=O)N2CCC3(CC2)CC(c2ccccc2OC(F)(F)F)C3)c1C	839	564
Cn1nnnc1NC(=O)N1CCC2(CC1)CC(c1ccc(F)c(Cl)c1)C2	16300	5940
Cn1nnc(NC(=O)N2CCC3(CC2)CC(c2cccc(OC(F)(F)F)c2)C3)n1	165	152
COc1cccc(C2CC3(CCN(C(=O)Nc4onc(C)c4C)CC3)C2)c1	2190	741
Cc1noc(NC(=O)N2CCC3(CC2)CC(c2ccccc2)C3)c1C	2080	679
Cc1noc(NC(=O)N2CCC3(CC2)CC(c2ccccc2)CO3)c1C (racemic)	461	315
CCc1noc(NC(=O)N2CCC3(CC2)CC(c2cccc(OC(F)(F)F)c2)C3)c1C	1650	1660
Cc1noc(NC(=O)N2CCC3(CC2)CC(c2ccc(Cl)c(Cl)c2)CO3)c1C (racemic)	2430	4360
Cc1noc(NC(=O)N2CCC3(CC2)CC(c2cccc(OC(F)(F)F)c2)CO3)c1C (racemic)	1800	3110
Cc1noc(NC(=O)N2CCC3(CC2)CC(c2cccc(Cl)c2)CO3)c1C (stereo in doubt; form 2)	2590	3830
Cc1noc(NC(=O)N2CCC3(CC2)CC(c2cccc(Cl)c2)CO3)c1C (stereo in doubt; form 1)	2390	1560

Second part, the compound after the results:

Ratio [1] [M⁻¹ s⁻¹]	Ratio [2] [M⁻¹ s⁻¹]	SMILES
2030	2070	Cc1noc(NC(=O)N2CCC3(CC2)CC(c2ccc(Cl)cc2)C3)c1C
243	999	Cc1noc(NC(=O)N2CCC3(CC2)CC(c2cccc(C#N)c2)CO3)c1C (racemic)
3760	2110	Cn1nnnc1NC(=O)N1CCC2(CC1)CC(c1cccc(C(F)(F)F)c1)CO2 (stereo in doubt; form 2)
64	34.2	Cc1onc(NC(=O)N2CCC3(CC2)CC(c2cccc(OC(F)(F)F)c2)C3)c1C
< 10		Cn1ncnc1NC(=O)N1CCC2(CC1)CC(c1cccc(OC(F)(F)F)c1)C2
5600	1970	Cn1nnnc1NC(=O)N1CCC2(CC1)CC(c1cccc(Cl)c1)CO2 (centres undefined)
245	348	Cc1noc(NC(=O)N2CCC3(CC2)CC(c2ccc(C(F)(F)F)cc2)C3)c1C
1330	2680	Cc1noc(NC(=O)N2CCC3(CC2)CC(c2cccc(C(F)(F)F)c2)CO3)c1C (racemic)
2870	1620	Cc1cccc(C2CC3(CCN(C(=O)Nc4onc(C)c4C)CC3)C2)c1
353	229	Cc1noc(NC(=O)N2CCC3(CC2)CC(c2ccc(OC(F)(F)F)cc2)C3)c1C
338		CCc1c(C)noc1NC(=O)N1CCC2(CC1)CC(c1cccc(OC(F)(F)F)c1)C2
1530	2460	Cc1nnc(NC(=O)N2CCC3(CC2)CC(c2cccc(OC(F)(F)F)c2)C3)o1
162	461	Cc1noc(NC(=O)N2CCC3(CC2)CC(c2ccc(OC(F)(F)F)cc2)CO3)c1C (racemic)
113		Cc1cc(NC(=O)N2CCC3(CC2)CC(c2cccc(OC(F)(F)F)c2)C3)on1
	9460	Cc1noc(NC(=O)N2CCC3(CC2)CC(c2cccc(Oc4ccc(C(F)(F)F)cn4)c2)C3)c1C
